Each block holds one molecule with its values, some of them ahead of it. Active and inactive are the calls of the source. The rule behind the calls is not given here.
What was measured:
Daoy = assay: Antiproliferative activity against human Daoy cells assessed as inhibition of cell growth; type: functional, cell-based
In short: (§1)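 Compounds from 10 mM DMSO stocks; final DMSO ≤0.25%. Growth inhibition of cancer cell lines read from dose-response curves; IC50 as mean ± SEM of at least three independent experiments.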

Jurkat = assay: Antiproliferative activity against human Jurkat cells assessed as inhibition of cell growth; type: functional, cell-based; in short: as §1
Bos taurus [1] = species: Bos taurus; assay: Inhibition of [3H]colchicine binding to bovine brain tubulin at 0.5 uM relative to control; type: tissue-based
In short: (§2)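 [3H]colchicine binding to purified tubulin, with tubulin at 0.5 µM and colchicine at 5 µM. Compounds tested at 5 and 0.5 µM. CA-4 was run in contemporaneous experiments for comparison.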

Bos taurus [2] = species: Bos taurus; assay: Inhibition of [3H]colchicine binding to bovine brain tubulin at 5 uM relative to control; in short: as §2
HT-29 = assay: Antiproliferative activity against human HT-29 cells assessed as inhibition of cell growth; type: functional, cell-based
In short: (§3)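 Growth inhibition of cancer cell lines read from dose-response curves; IC50 as mean ± SEM of at least three independent experiments.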

HL-60 = assay: Antiproliferative activity against human HL-60 cells assessed as inhibition of cell growth; type: functional, cell-based; in short: as §3
HeLa [3] = assay: Antiproliferative activity against human HeLa cells assessed as inhibition of cell growth; type: functional, cell-based; in short: as §3
SEM cells = assay: Antiproliferative activity against human SEM cells assessed as inhibition of cell growth; type: functional, cell-based; in short: as §1
HeLa [4] = assay: Induction of apoptosis in human HeLa cells assessed as late apoptotic cells at 10 nM measured after 48 hrs by Annexin V-FITC/propidium iodide staining based flow cytometry (reference value: 1.22 %); type: functional
HeLa [5] = assay: Induction of mitochondrial membrane potential loss in human HeLa cells assessed as cells with polarized mitochondrial membrane at 10 nM after 24 hrs by JC-1 dye-based flow cytometric analysis (reference value: 92.0 %); type: functional
HeLa [6] = assay: Induction of microtubule network depolymerization in human HeLa cells assessed as appearance of disorganised microtubules at 100 nM after 24 hrs by immunofluorescence staining based confocal microscopic analysis; type: cell-based
In short: (§4)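 HeLa cells treated 24 h at 10, 50 or 100 nM. They were then fixed in cold 4% formaldehyde for 15 min and stained with anti-β-tubulin for 2 h at room temperature. Alexa 488 secondary and DAPI counterstain followed; imaged by confocal microscopy at 20X.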

HeLa [7] = assay: Induction of microtubule network depolymerization in human HeLa cells assessed as appearance of disorganised microtubules at 10 nM after 24 hrs by immunofluorescence staining based confocal microscopic analysis; type: cell-based; in short: as §4
HeLa [8] = assay: Induction of apoptosis in human HeLa cells assessed as early apoptotic cells at 10 nM measured after 48 hrs by Annexin V-FITC/propidium iodide staining based flow cytometry (reference value: 0.96 %); type: functional
[9] = Inhibition of bovine brain tubulin polymerisation preincubated with compound followed by GTP addition and measured after 20 mins by turbidimetry based spectrophotometric method; type: tissue-based, Bos taurus
In short: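 Bovine brain tubulin (10 µM) in glutamate buffer, preincubated with varying compound concentrations at 30 °C, then cooled to 0 °C. GTP added to 0.4 mM final, then warmed to 30 °C in a recording spectrophotometer. Assembly followed by turbidity at 350 nm.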

[10] = Cytotoxicity against PHA-stimulated human PBL assessed as inhibition of cell growth; type: cell-based; conditions: PHA-stimulated peripheral blood lymphocytes (PBL)
In short: (§5)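 Peripheral blood lymphocytes from healthy donors, tested either unstimulated or stimulated with PHA; DMSO ≤0.25% final. Values are mean ± SEM of three separate experiments.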

HeLa [11] = assay: Induction of mitochondrial membrane potential loss in human HeLa cells assessed as cells with depolarized mitochondrial membrane at 10 nM after 24 hrs by JC-1 dye-based flow cytometric analysis (reference value: 7.8 %); type: functional
HeLa [12] = assay: Induction of apoptosis in human HeLa cells assessed as necrotic cells at 10 nM measured after 48 hrs by Annexin V-FITC/propidium iodide staining based flow cytometry (reference value: […]); type: functional
[13] = Cytotoxicity against normal human astrocytes assessed as inhibition of cell growth; type: cell-based, Astrocyte
HeLa [14] = assay: Induction of apoptosis in human HeLa cells assessed as late apoptotic cells at 10 nM measured after 24 hrs by Annexin V-FITC/propidium iodide staining based flow cytometry (reference value: 1.22 %); type: functional
HeLa [15] = assay: Induction of apoptosis in human HeLa cells assessed as viable cells at 10 nM measured after 24 hrs by Annexin V-FITC/propidium iodide staining based flow cytometry (reference value: 97.28 %); type: functional; conditions: read-out: Activity
HeLa [16] = assay: Induction of microtubule network depolymerization in human HeLa cells assessed as appearance of disorganised microtubules at 50 nM after 24 hrs by immunofluorescence staining based confocal microscopic analysis; type: cell-based; in short: as §4
[17] = Cytotoxicity against human PBL assessed as inhibition of cell growth; type: cell-based; conditions: peripheral blood lymphocytes (PBL); in short: as §5
HeLa [18] = assay: Induction of mitochondrial membrane potential loss in human HeLa cells assessed as cells with depolarized mitochondrial membrane at 10 nM after 48 hrs by JC-1 dye-based flow cytometric analysis (reference value: 7.8 %); type: functional
HeLa [19] = assay: Induction of apoptosis in human HeLa cells assessed as viable cells at 10 nM measured after 48 hrs by Annexin V-FITC/propidium iodide staining based flow cytometry (reference value: 97.28 %); type: functional; conditions: read-out: Activity
HeLa [20] = assay: Induction of mitochondrial membrane potential loss in human HeLa cells assessed as cells with polarized mitochondrial membrane at 10 nM after 48 hrs by JC-1 dye-based flow cytometric analysis (reference value: 92.0 %); type: functional
HeLa [21] = assay: Induction of apoptosis in human HeLa cells assessed as early apoptotic cells at 10 nM measured after 24 hrs by Annexin V-FITC/propidium iodide staining based flow cytometry (reference value: 0.96 %); type: functional
HeLa [22] = assay: Induction of apoptosis in human HeLa cells assessed as necrotic cells at 10 nM measured after 24 hrs by Annexin V-FITC/propidium iodide staining based flow cytometry (reference value: […]); type: functional

IC50 (HT-29): 477 nM
IC50 (HL-60): 233 nM
IC50 (HeLa [3]): 496 nM
IC50 (Jurkat): 333 nM
SMILES: COc1cc(C(=O)c2c(N)oc3c(OC)cccc23)cc(OC)c1OC
IC50 (Daoy): 345 nM
IC50 (SEM cells): 285 nM

IC50 (HT-29): 591 nM
IC50 (HL-60): 339 nM
IC50 (HeLa [3]): 413 nM
IC50 (Jurkat): 385 nM
SMILES: COc1cc(C(=O)c2c(N)oc3ccccc23)cc(OC)c1OC
IC50 (Daoy): 371 nM
IC50 (SEM cells): 250 nM

IC50 (HT-29): 682 nM
IC50 (HL-60): 413 nM
IC50 (HeLa [3]): 591 nM
IC50 (Jurkat): 299 nM
SMILES: COc1cc(C(=O)c2c(N)oc3cc(F)ccc23)cc(OC)c1OC
IC50 (Daoy): 846 nM
IC50 (SEM cells): 333 nM

IC50 (HT-29): 787 nM
IC50 (HL-60): 3.5 nM
IC50 (HeLa [3]): 6.2 nM
IC50 (Jurkat): 3.1 nM
SMILES: COc1ccc2c(N)c(C(=O)c3cc(OC)c(OC)c(OC)c3)oc2c1
IC50 (Daoy): 5 nM
IC50 (SEM cells): 3.6 nM

Continued, molecule first:

SMILES: COc1ccc(/C=C\c2cc(OC)c(OC)c(OC)c2)cc1O [COMBRETASTATIN A4]
IC50 (Daoy): 12.3 nM
IC50 (Jurkat): 0.8 nM
inhibition (Bos taurus [1]): 82%
inhibition (Bos taurus [2]): 97%

SMILES: COc1cc(C(=O)c2c(N)oc3cc(OCc4ccccc4)ccc23)cc(OC)c1OC
IC50 (Daoy): > 10000 nM
IC50 (HT-29): 8680 nM
IC50 (HL-60): 7060 nM
IC50 (HeLa [3]): 9670 nM
IC50 (Jurkat): 4390 nM
IC50 (SEM cells): 3680 nM

SMILES: COc1cc(C(=O)c2c(N)oc3ccc(N)cc23)cc(OC)c1OC
IC50 (Daoy): 494 nM
IC50 (HT-29): 790 nM
IC50 (HL-60): 413 nM
IC50 (HeLa [3]): 635 nM
IC50 (Jurkat): 399 nM
IC50 (SEM cells): 259 nM

SMILES: CCOc1cccc2c(C(=O)c3cc(OC)c(OC)c(OC)c3)c(N)oc12
IC50 (Daoy): 1670 nM
IC50 (HT-29): 910 nM
IC50 (HL-60): 428 nM
IC50 (HeLa [3]): 1250 nM
IC50 (Jurkat): 390 nM
IC50 (SEM cells): 385 nM

SMILES: COc1cc(C(=O)c2c(N)oc3cc(C)ccc23)cc(OC)c1OC
Activity (HeLa [4]): 9.35%
Activity (HeLa [5]): 74.9%
IC50 (Daoy): 0.34 nM
Activity (HeLa [6]): Active
IC50 (HT-29): 0.6 nM
Activity (HeLa [7]): Active
Activity (HeLa [8]): 37.13%
IC50 (HL-60): 3.5 nM
IC50 [9]: 390 nM
GI50 [10]: > 10000 nM
Activity (HeLa [11]): 24.8%
Activity (HeLa [12]): 27.08%
IC50 (HeLa [3]): 1.1 nM
GI50 [13]: > 10000 nM
IC50 (Jurkat): 0.33 nM
Activity (HeLa [14]): 2.51%
inhibition (Bos taurus [1]): 74%
viability at 0.01 µM (HeLa [15]): 74.4%
Activity (HeLa [16]): Active
GI50 [17]: > 10000 nM
Activity (HeLa [18]): 42.6%
viability at 0.01 µM (HeLa [19]): 26.4%
Activity (HeLa [20]): 57.3%
inhibition (Bos taurus [2]): 97%
IC50 (SEM cells): 0.3 nM
Activity (HeLa [21]): 10.95%
Activity (HeLa [22]): 12.11%

From ChEMBL document CHEMBL4765328 (Eur J Med Chem, 2020)
